Test results published in ChEMBL document CHEMBL1134490, “Estradiol-16alpha-carboxylic acid esters as locally active estrogens” (2001).

Legend:
Ishikawa = assay: Relative stimulation of alkaline phosphatase (AlkP) activity in Ishikawa cells; format: functional, Homo sapiens
Method in brief: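 Ishikawa cells in phenol red-free medium with charcoal-stripped bovine serum, exposed for 3 days to steroid over at least 6 orders of magnitude of concentration. Cells were freeze-thawed, then given 5 mM p-nitrophenyl phosphate at pH 9.8, read kinetically at 405 nm. RSA = (1/EC50 analogue)/(1/EC50 E2) × 100. At least three experiments in duplicate.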

[1] = system: esterase (Rattus norvegicus); assay: Relative hydrolytic activity against esterase in rat hepatic microsomes; conditions: Liver

| RHA [1] | Structure (SMILES) | RSA (Ishikawa) |
| --- | --- | --- |
| – | C[C@]12CC[C@@H]3c4ccc(O)cc4CC[C@H]3[C@@H]1CCC2=O [ESTRONE] | 7 |
| – | C[C@]12CC[C@@H]3c4ccc(O)cc4CC[C@H]3[C@@H]1C[C@@H](CC(=O)O)[C@@H]2O | 0 |
| 910 | COC(=O)CC[C@@H]1C[C@H]2[C@@H]3CCc4cc(O)ccc4[C@H]3CC[C@]2(C)[C@H]1O | 0 |
| – | CC(C)OC(=O)[C@@H]1C[C@H]2[C@@H]3CCc4cc(O)ccc4[C@H]3CC[C@]2(C)[C@H]1O | 0.1 |
| 340 | COC(=O)C[C@@H]1C[C@H]2[C@@H]3CCc4cc(O)ccc4[C@H]3CC[C@]2(C)[C@H]1O | 0.5 |
| 700 | CCOC(=O)C[C@@H]1C[C@H]2[C@@H]3CCc4cc(O)ccc4[C@H]3CC[C@]2(C)[C@H]1O | 0.3 |
| – | C[C@]12CC[C@@H]3c4ccc(O)cc4CC[C@H]3[C@@H]1C[C@@H](CCC(=O)O)[C@@H]2O | 0 |
